Active and inactive are the calls of the source. The rule behind the calls is not given here.
What was measured:
[1] = test system: HT-1080; experiment: Antiproliferative activity against human HT1080 cells after 48 hrs by SRB assay; assay type: functional; details: HT-1080, 48 h
In short: (§1)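 Cells were grown in high-glucose DMEM with 5% defined bovine calf serum and pre-incubated 24 h at 37 °C in 5% CO2. Drugs were freshly dissolved in DMSO, diluted in medium and added in serial dilutions, with DMSO kept below 0.5%, and incubated 48 h. Cells were fixed with cold TCA (10% final, 60 min at 4 °C), stained 15 min with 0.1% SRB in 1% acetic acid, and the dye solubilized in Tris base. Absorbance was read at 585 nm and growth inhibition % calculated against a control plate fixed on the treatment day.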

[2] = test system: HT-29; experiment: Antiproliferative activity against human HT-29 cells after 48 hrs by SRB assay; assay type: functional; details: HT-29, 48 h; in short: as §1
[3] = test system: M21; experiment: Antiproliferative activity against human M21 cells after 48 hrs by SRB assay; assay type: functional; details: M21, 48 h; in short: as §1
[4] = test system: MCF7; experiment: Antiproliferative activity against human MCF7 cells after 48 hrs by SRB assay; assay type: functional; details: MCF7, 48 h; in short: as §1
[5] = Binding affinity to pGEM-9Zf(-) DNA assessed as effect on DNA migration at 40 uM by gel electrophoresis
In short: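 Human topo1 was then added and the mix held 2 h at 37 °C in the dark. The reaction was stopped with SDS and proteinase K (1 h, 45 °C). Products were run on 1% agarose with 0.1% SDS in TBE (16 h, 1.25 V/cm), stained with ethidium bromide, and re-run 2 h at 2 V/cm. Ethidium bromide served as the intercalation reference and camptothecin as the poison control.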

[6] = test system: MCF7; experiment: Cell cycle arrest in human MCF7 cells assessed as accumulation at G2/M phase at 6.6 uM after 24 hrs by flow cytometry; assay type: functional, cell-based
In short: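 Exponentially growing MCF-7 cells were exposed to compound or DMSO control for 4, 24 or 48 h and analysed by flow cytometry with 488 nm argon laser excitation. Cell-cycle distribution was expressed as the treated/control ratio.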

Structure (SMILES)	GI50 [1] [µM]	GI50 [2] [µM]	GI50 [4] [µM]	Activity [5]	GI50 [3] [µM]	Activity [6]
O=C1CCCc2nc3ccc4nccn4c3cc21	> 100	> 100	> 100		> 100	
Cc1ccc2ccn3ccnc3c2n1	> 100	> 100	> 100		> 100	
CCOC(=O)C1CCc2nc3c(ccn4ccnc34)cc2C1 (stereo not drawn)	64.9	79.6	57.7		80.3	
CCc1ccc2ccn3ccnc3c2n1	> 100	> 100	> 100		> 100	
c1cn2c(ccc3nc4c(cc32)CCCC4)n1	> 100	> 100	> 100		> 100	
Cc1cc2ccn3ccnc3c2nc1C	> 100	> 100	> 100		> 100	
c1cn2ccc3cc4c(nc3c2n1)CCCC4	> 100	> 100	> 100		> 100	
O=C1CCCc2nc3c(ccn4ccnc34)cc21	> 100	> 100	> 100		> 100	

The next lines start with results.

GI50 [1] [µM]	GI50 [2] [µM]	GI50 [4] [µM]	Activity [5]	Structure (SMILES)	GI50 [3] [µM]	Activity [6]
> 100	> 100	> 100		Cc1cc2c(ccc3nccn32)nc1C	> 100	
1.6	16.8	5.6		COc1cc(NS(C)(=O)=O)ccc1Nc1c2ccccc2nc2ccccc12 [AMSACRINE]	49.6	
43.3	55.8	51.8		c1ccc(-c2ccc3c(ccc4nccn43)n2)cc1	70.1	
> 100	> 100	> 100		CCOC(=O)C1CCc2nc3ccc4nccn4c3cc2C1 (stereo not drawn)	> 100	
41.4	49.2	46.5		c1ccc2c(c1)CCc1nc3c(ccn4ccnc34)cc1-2	64.8	
57.7	48.4	60.5		c1ccc(-c2ccc3ccn4ccnc4c3n2)cc1	56.5	
13.4	7.2	6.6	Active	c1ccc2c(c1)CCc1cc3ccn4ccnc4c3nc1-2	8.1	Active
20.7	18.3	21.5		c1ccc2cc3nc4c(ccn5ccnc45)cc3cc2c1	25.2	
> 100	> 100	> 100		Cc1ccc2c(ccc3nccn32)n1	> 100	
32.7	27.8	20.9		c1ccc2c(c1)CCc1cc3c(ccc4nccn43)nc1-2	52	
> 100	> 100	> 100		CCc1ccc2c(ccc3nccn32)n1	> 100	

Source: ChEMBL document CHEMBL1154478, “Novel imidazo[1,2-a]naphthyridinic systems (part 1): synthesis, antiproliferative and DNA-intercalating activities” (2008)
